Reference: ChEMBL document CHEMBL4196050, “Design, synthesis, and biological evaluation of compounds with a new scaffold as anti-neuroinflammatory agents for the treatment of Alzheimer's disease” (Eur J Med Chem, 2018)
Activity calls are given as the source filed them. No cut-off for these calls is given here.

What was measured:
BV-2 [1] = test: Antineuroinflammatory activity in mouse BV2 cells assessed as inhibition of LPS-induced IL-1beta production after 24 hrs by ELISA; assay type: functional, cell-based; settings: BV-2, 24 h
Outline: (§1)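 BV2 cells plated at 4 × 10⁵ cells/mL, grown 48 h, medium replaced with DMEM. Compound added first, then LPS; incubated 24 h at 37 °C. TNF-α or IL-1β in culture medium measured by ELISA. % inhibition = (F_L − F_C)/(F_L − F₀) × 100 against LPS-only and unstimulated cells. IC50 by nonlinear regression of ≥3 independent experiments, mean SEM.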

BV-2 [2] = test: Antineuroinflammatory activity in mouse BV2 cells assessed as inhibition of LPS-induced TNFalpha production after 24 hrs by ELISA; assay type: functional, cell-based; settings: BV-2, 24 h; outline: as §1
[3] = Permeability of the compound after 10 hrs by PAMPA; assay type: ADME; settings: read-out: permeability
Outline: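 PAMPA-BBB: filter coated with porcine brain lipid in dodecane (20 mg/mL); acceptor PBS/EtOH (7:3). DMSO stocks (5 mg/mL) diluted 50-fold in PBS/EtOH into donor wells. Sandwich left 10 h at 25 °C; acceptor concentration read by UV plate reader. Pe from volumes, filter area, time and acceptor/equilibrium absorbance. Means SD of ≥3 experiments; Pe > 4.7 × 10⁻⁶ cm/s taken as BBB-permeable.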

BV-2 [4] = test: Antineuroinflammatory activity in mouse BV2 cells assessed as inhibition of LPS-induced NO production pretreated for 30 mins followed by LPS stimulation and measured after 24 hrs by Griess assay; assay type: functional, cell-based
Outline: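 BV2 microglia plated at 4 × 10⁵ cells/mL and grown 48 h, then medium replaced. Compounds at various concentrations given 30 min before LPS; incubated 24 h at 37 °C. Equal volume of Griess reagent added to medium, 10 min at room temperature, absorbance read at 540 nm. % inhibition = (F_L − F_C)/(F_L − F₀) × 100. IC50 by nonlinear regression, ≥3 independent experiments, mean SEM.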

BV-2 [5] = test: Antineuroinflammatory activity in mouse BV2 cells assessed as inhibition of LPS-induced iNOS production pretreated for 30 mins followed by LPS stimulation for 16 hrs by Western blot analysis; assay type: functional, cell-based
[6] = biological target: MAP kinase p38 (Mus musculus) (UniProt P47811+O08911+Q9WUI1+Q9Z1B7); test: Inhibition of LPS-induced p38 phosphorylation in mouse BV2 cells up to 10 uM preincubated for 30 mins followed by LPS-stimulation for 16 hrs by Western blot analysis; assay type: cell-based
Outline: (§2)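 BV2 cells in 6-well plates, with or without compound 30 min, then with or without LPS for 16 h. Lysed in RIPA with protease and phosphatase inhibitors; cytoplasmic and nuclear fractions separated; protein by BCA. Run on 10% SDS-PAGE, PVDF, milk/TBST block 2 h, primary antibody 4 °C overnight, secondary 2 h at room temperature, chemiluminescence. Phospho-ERK1/2 (Thr202/Tyr204), p38 (Thr180/Tyr182), JNK (Thr183/Tyr185), IκBα (Ser32); GAPDH and Lamin B references. Three independent experiments.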

[7] = biological target: Transcription factor p65 (Mus musculus) (UniProt Q04207); test: Inhibition of LPS-induced p65 translocation from cytoplasm to nucleus in mouse BV2 cells up to 10 uM preincubated for 30 mins followed by LPS-stimulation for 16 hrs by Western blot analysis; assay type: cell-based; outline: as §2
Sequence of Transcription factor p65 (Mus musculus) (Q04207 whole entry): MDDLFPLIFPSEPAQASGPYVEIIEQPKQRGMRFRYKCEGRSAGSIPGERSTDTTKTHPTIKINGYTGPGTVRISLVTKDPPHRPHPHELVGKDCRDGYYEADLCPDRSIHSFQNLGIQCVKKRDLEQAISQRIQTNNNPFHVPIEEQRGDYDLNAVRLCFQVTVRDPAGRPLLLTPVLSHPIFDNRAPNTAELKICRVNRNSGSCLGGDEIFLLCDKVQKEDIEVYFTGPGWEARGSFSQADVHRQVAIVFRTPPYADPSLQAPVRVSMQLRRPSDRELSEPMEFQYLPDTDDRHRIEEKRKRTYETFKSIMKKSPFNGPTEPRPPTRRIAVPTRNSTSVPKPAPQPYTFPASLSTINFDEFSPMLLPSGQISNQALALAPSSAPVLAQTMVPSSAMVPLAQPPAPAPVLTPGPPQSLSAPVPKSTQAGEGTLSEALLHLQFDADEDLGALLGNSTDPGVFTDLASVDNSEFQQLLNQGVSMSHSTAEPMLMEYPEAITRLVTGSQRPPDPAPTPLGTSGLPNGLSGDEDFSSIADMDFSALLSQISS

[8] = biological target: Mitogen-activated protein kinase 1 and 3 (ERK2 and ERK1) (Mus musculus) (UniProt P63085+Q63844); test: Inhibition of LPS-induced ERK1/2 phosphorylation in mouse BV2 cells up to 10 uM preincubated for 30 mins followed by LPS-stimulation for 16 hrs by Western blot analysis; assay type: cell-based; outline: as §2
Sequence of Mitogen-activated protein kinase 1 and 3 (ERK2 and ERK1) (Mus musculus) (P63085 whole entry, looked up): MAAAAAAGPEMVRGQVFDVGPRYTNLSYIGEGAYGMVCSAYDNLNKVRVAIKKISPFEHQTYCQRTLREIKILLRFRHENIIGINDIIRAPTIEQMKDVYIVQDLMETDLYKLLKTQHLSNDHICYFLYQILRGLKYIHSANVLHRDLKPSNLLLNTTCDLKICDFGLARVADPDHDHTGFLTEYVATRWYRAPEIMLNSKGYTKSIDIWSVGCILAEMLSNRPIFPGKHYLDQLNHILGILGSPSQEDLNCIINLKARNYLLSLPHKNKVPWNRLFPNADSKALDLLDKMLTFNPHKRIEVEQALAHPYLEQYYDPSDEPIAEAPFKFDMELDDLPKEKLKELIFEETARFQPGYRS
Sequence of Mitogen-activated protein kinase 1 and 3 (ERK2 and ERK1) (Mus musculus) (Q63844 whole entry, looked up): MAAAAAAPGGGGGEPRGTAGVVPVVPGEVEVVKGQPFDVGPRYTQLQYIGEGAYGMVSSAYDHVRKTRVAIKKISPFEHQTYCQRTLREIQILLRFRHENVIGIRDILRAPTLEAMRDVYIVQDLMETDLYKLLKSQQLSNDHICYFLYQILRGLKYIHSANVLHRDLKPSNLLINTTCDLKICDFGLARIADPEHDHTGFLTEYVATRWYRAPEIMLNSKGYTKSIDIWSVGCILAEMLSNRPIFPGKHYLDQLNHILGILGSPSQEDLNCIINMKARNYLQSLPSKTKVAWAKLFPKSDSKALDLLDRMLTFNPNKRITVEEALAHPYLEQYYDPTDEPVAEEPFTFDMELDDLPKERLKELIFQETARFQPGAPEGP

[9] = biological target: T1, NF-kappa-B inhibitor alpha (Mus musculus) (UniProt Q9Z1E3); test: Inhibition of LPS-induced IkappaBalpha phosphorylation in mouse BV2 cells up to 10 uM preincubated for 30 mins followed by LPS-stimulation for 16 hrs by Western blot analysis; assay type: cell-based; outline: as §2
T1 sequence (whole entry): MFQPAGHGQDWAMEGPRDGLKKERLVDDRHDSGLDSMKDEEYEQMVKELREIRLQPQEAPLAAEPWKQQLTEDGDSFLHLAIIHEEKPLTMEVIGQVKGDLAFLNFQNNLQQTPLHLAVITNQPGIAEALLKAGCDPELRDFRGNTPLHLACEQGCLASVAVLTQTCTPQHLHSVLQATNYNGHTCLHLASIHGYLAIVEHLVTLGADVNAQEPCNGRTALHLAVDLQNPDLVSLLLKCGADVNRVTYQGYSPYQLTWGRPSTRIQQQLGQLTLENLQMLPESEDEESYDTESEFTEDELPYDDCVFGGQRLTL

Mus musculus = species on record: Mus musculus; test: Inhibition of LPS-induced JNK phosphorylation in mouse BV2 cells up to 10 uM preincubated for 30 mins followed by LPS-stimulation for 16 hrs by Western blot analysis; assay type: cell-based; outline: as §2

Structure (SMILES)	IC50 (BV-2 [1]) [µM]	IC50 (BV-2 [2]) [µM]	Papp at 10 h [3] [×10⁻⁶ cm/s]	IC50 (BV-2 [4]) [µM]	inhibition (BV-2 [5])	inhibition [6]	inhibition [7]	inhibition [8]	inhibition [9]	inhibition (Mus musculus)
O=C(/C(=C/c1ccc(Cl)cc1)c1cccc(C(F)(F)F)c1)N1CCN(c2ncccn2)CC1	21.9	43.1	5.1	26.9	–	–	–	–	–	–
O=C(/C(=C/C=C/c1ccccc1)c1ccc(F)cc1)N1CCN(c2ncccn2)CC1	2.4	5.9	14.9	7.9	–	–	–	–	–	–
COc1ccc(/C=C(/C(=O)N2CCN(c3ncccn3)CC2)c2ccc(F)cc2)cc1	42.9	41.3	10.5	23.1	–	–	–	–	–	–
O=C(/C(=C/c1cccc(Cl)c1)c1ccc(F)cc1)N1CCN(c2ncccn2)CC1	11.9	9.4	9.4	11	–	–	–	–	–	–
COc1ccc(/C=C(/C(=O)N2CCN(c3ncccn3)CC2)c2ccccc2)cc1	3.4	16.9	10.3	9.5	–	–	–	–	–	–
O=C(/C(=C/c1ccccc1)c1ccc(F)cc1)N1CCN(c2ncccn2)CC1	10.2	15.2	11.2	8.1	–	–	–	–	–	–
COc1ccc(O)c(/C=C(/C(=O)N2CCN(c3ncccn3)CC2)c2ccccc2)c1	11.4	36.4	14.1	48.1	–	–	–	–	–	–
O=C(/C(=C/c1ccccc1)c1cccc(C(F)(F)F)c1)N1CCN(c2ncccn2)CC1	25.3	> 50	7.2	39.8	–	–	–	–	–	–
COc1ccccc1/C=C(/C(=O)N1CCN(c2ncccn2)CC1)c1cccc(C(F)(F)F)c1	41.2	34.7	9.7	31.7	–	–	–	–	–	–
O=C(/C(=C/c1ccc(Cl)cc1)c1ccc(F)cc1)N1CCN(c2ncccn2)CC1	36.4	17.8	7.8	25.1	–	–	–	–	–	–
COc1ccc(O)c(/C=C(/C(=O)N2CCN(c3ncccn3)CC2)c2cccc(C(F)(F)F)c2)c1	> 50	> 50	12.7	42.6	–	–	–	–	–	–
O=C(/C(=C/c1ccccc1Cl)c1ccc(F)cc1)N1CCN(c2ncccn2)CC1	5.2	10.9	11.3	7.3	–	–	–	–	–	–
Oc1ccc(/C=C/c2cc(O)cc(O)c2)cc1 [RESVERATROL]	8.7	9.5	1.1	11.1	–	–	–	–	–	–
COc1ccc(/C=C(/C(=O)N2CCN(c3ncccn3)CC2)c2cccc(C(F)(F)F)c2)cc1	15.2	26.5	14.7	22.4	–	–	–	–	–	–
COc1ccccc1/C=C(/C(=O)N1CCN(c2ncccn2)CC1)c1ccccc1	31.6	21.3	12.3	7.9	–	–	–	–	–	–
O=C(/C(=C/c1ccc(F)cc1)c1cccc(C(F)(F)F)c1)N1CCN(c2ncccn2)CC1	31.2	19.8	12.3	15.6	–	–	–	–	–	–
O=C(/C(=C/c1ccc(Cl)cc1)c1ccccc1)N1CCN(c2ncccn2)CC1	> 50	> 50	7.4	> 50	–	–	–	–	–	–
O=C(/C(=C/c1ccc(F)cc1)c1ccc(F)cc1)N1CCN(c2ncccn2)CC1	25.7	37.5	14.3	> 50	–	–	–	–	–	–
COc1ccc(O)c(/C=C(/C(=O)N2CCN(c3ncccn3)CC2)c2ccc(F)cc2)c1	> 50	> 50	6.4	46.8	–	–	–	–	–	–
O=C(/C(=C/c1ccccc1Cl)c1cccc(C(F)(F)F)c1)N1CCN(c2ncccn2)CC1	18.4	25.1	15.1	19.9	–	–	–	–	–	–
O=C(/C(=C/c1ccccc1)c1ccccc1)N1CCN(c2ncccn2)CC1	> 50	35.4	14.3	17.8	–	–	–	–	–	–
O=C(/C(=C/c1ccc(C(F)(F)F)cc1)c1ccc(F)cc1)N1CCN(c2ncccn2)CC1	8.9	6.6	7.6	3	–	–	–	–	–	–
COc1ccccc1/C=C(/C(=O)N1CCN(c2ncccn2)CC1)c1ccc(F)cc1	18.4	23.7	13.8	9.9	–	–	–	–	–	–
O=C(/C(=C/c1cccc(Cl)c1)c1ccccc1)N1CCN(c2ncccn2)CC1	7.8	16.2	11.2	12.6	–	–	–	–	–	–
O=C(/C(=C/C=C/c1ccccc1)c1cccc(C(F)(F)F)c1)N1CCN(c2ncccn2)CC1	0.5	2.6	12.6	1	Dose-dependent effect	Active	inactive	Active	inactive	Active
O=C(/C(=C/c1ccc(C(F)(F)F)cc1)c1ccccc1)N1CCN(c2ncccn2)CC1	11.3	21.6	8.2	14.9	–	–	–	–	–	–
O=C(/C(=C/c1cccc(Cl)c1)c1cccc(C(F)(F)F)c1)N1CCN(c2ncccn2)CC1	15.2	26.7	10.7	37.2	–	–	–	–	–	–
O=C(/C(=C/c1ccc(C(F)(F)F)cc1)c1cccc(C(F)(F)F)c1)N1CCN(c2ncccn2)CC1	4.2	6.9	9.3	6.5	–	–	–	–	–	–
O=C(/C(=C/c1ccccc1Cl)c1ccccc1)N1CCN(c2ncccn2)CC1	9.3	17.6	9.4	10.1	–	–	–	–	–	–
